# Measured values from ChEMBL document CHEMBL2440040, “Synthesis of 4″-O-desosaminyl clarithromycin derivatives and their anti-bacterial activities” (2013).
# Assays:
# Format in all cases: functional
# Streptococcus pneumoniae [1] = experiment: Antibacterial activity against erythromycin-resistant Streptococcus pneumoniae 12-6 by broth microdilution method
# Streptococcus pneumoniae [2] = experiment: Antibacterial activity against erythromycin-resistant Streptococcus pneumoniae 12-5 by broth microdilution method
# Streptococcus pneumoniae [3] = experiment: Antibacterial activity against erythromycin-sensitive Streptococcus pneumoniae 12-14 by broth microdilution method
# Procedure, shortened: (§1)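 Strains obtained from the Institute of Medicinal Biotechnology, Academy of Medical Sciences & Peking Union Medical College. MIC determined in vitro by broth microdilution following NCCLS recommendations.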
# Streptococcus pneumoniae [4] = experiment: Antibacterial activity against erythromycin-sensitive Streptococcus pneumoniae 12-10 by broth microdilution method; procedure, shortened: as §1
# Streptococcus pneumoniae [5] = experiment: Antibacterial activity against erythromycin-sensitive Streptococcus pneumoniae 12-8 by broth microdilution method; procedure, shortened: as §1
# Streptococcus pneumoniae [6] = experiment: Antibacterial activity against erythromycin-sensitive Streptococcus pneumoniae 12-4 by broth microdilution method
# Streptococcus pneumoniae [7] = experiment: Antibacterial activity against erythromycin-sensitive Streptococcus pneumoniae 12-1 by broth microdilution method; procedure, shortened: as §1
# Streptococcus pyogenes [8] = experiment: Antibacterial activity against erythromycin-resistant Streptococcus pyogenes 11-2 by broth microdilution method
# Streptococcus pyogenes [9] = experiment: Antibacterial activity against erythromycin-sensitive Streptococcus pyogenes ATCC 19625 by broth microdilution method; procedure, shortened: as §1
# [10] = tested on: Staphylococcus epidermidis; experiment: Antibacterial activity against methicillin-resistant Staphylococcus epidermidis 12-11 by broth microdilution method
# [11] = tested on: Staphylococcus epidermidis; experiment: Antibacterial activity against methicillin-resistant Staphylococcus epidermidis 12-4 by broth microdilution method
# [12] = tested on: Staphylococcus epidermidis; experiment: Antibacterial activity against methicillin-sensitive Staphylococcus epidermidis 12-5 by broth microdilution method; procedure, shortened: as §1
# [13] = tested on: Staphylococcus epidermidis; experiment: Antibacterial activity against methicillin-sensitive Staphylococcus epidermidis 11-20 by broth microdilution method; procedure, shortened: as §1
# [14] = tested on: Staphylococcus epidermidis; experiment: Antibacterial activity against methicillin-sensitive Staphylococcus epidermidis ATCC 12228 by broth microdilution method; procedure, shortened: as §1
# Staphylococcus aureus [15] = experiment: Antibacterial activity against methicillin-resistant Staphylococcus aureus 12-31 by broth microdilution method
# Staphylococcus aureus [16] = experiment: Antibacterial activity against methicillin-sensitive Staphylococcus aureus 12-32 by broth microdilution method; procedure, shortened: as §1
# Staphylococcus aureus [17] = experiment: Antibacterial activity against methicillin-sensitive Staphylococcus aureus ATCC 29213 by broth microdilution method; procedure, shortened: as §1
SMILES,MIC (Streptococcus pneumoniae [1]),MIC (Streptococcus pneumoniae [2]),MIC (Streptococcus pneumoniae [3]),MIC (Streptococcus pneumoniae [4]),MIC (Streptococcus pneumoniae [5]),MIC (Streptococcus pneumoniae [6]),MIC (Streptococcus pneumoniae [7]),MIC (Streptococcus pyogenes [8]),MIC (Streptococcus pyogenes [9]),MIC [10],MIC [11],MIC [12],MIC [13],MIC [14],MIC (Staphylococcus aureus [15]),MIC (Staphylococcus aureus [16]),MIC (Staphylococcus aureus [17])
CC[C@H]1OC(=O)[C@H](C)[C@@H](O[C@H]2C[C@@](C)(OC)[C@@H](O[C@@H]3O[C@H](C)[C@@H](OCc4ccccc4)[C@H](N(C)C)[C@H]3OC(=O)c3ccccc3)[C@H](C)O2)[C@H](C)[C@@H](O[C@@H]2O[C@H](C)C[C@H](N(C)C)[C@H]2O)[C@@](C)(OC)C[C@@H](C)C(=O)[C@H](C)[C@H]2OC(=O)O[C@@]21C,> 32 µg/mL,> 32 µg/mL,> 32 µg/mL,> 32 µg/mL,16 µg/mL,> 32 µg/mL,> 32 µg/mL,> 32 µg/mL,> 32 µg/mL,> 32 µg/mL,> 32 µg/mL,> 32 µg/mL,> 32 µg/mL,> 32 µg/mL,> 32 µg/mL,> 32 µg/mL,> 32 µg/mL
CC[C@H]1OC(=O)[C@H](C)[C@@H](O[C@H]2C[C@@](C)(OC)[C@@H](O[C@@H]3O[C@H](C)[C@@H](OCc4ccccc4)[C@H](N(C)C)[C@H]3OC(=O)c3ccccc3)[C@H](C)O2)[C@H](C)[C@@H](O[C@@H]2O[C@H](C)C[C@H](N(C)C)[C@H]2O)[C@@](C)(OC)C[C@@H](C)C(=O)[C@H](C)[C@@H](O)[C@]1(C)O,32 µg/mL,32 µg/mL,32 µg/mL,16 µg/mL,2 µg/mL,32 µg/mL,> 32 µg/mL,> 32 µg/mL,> 32 µg/mL,> 32 µg/mL,> 32 µg/mL,> 32 µg/mL,> 32 µg/mL,> 32 µg/mL,> 32 µg/mL,> 32 µg/mL,> 32 µg/mL
CC[C@H]1OC(=O)[C@H](C)[C@@H](O[C@H]2C[C@@](C)(OC)[C@@H](O[C@@H]3O[C@H](C)[C@@H](OCc4ccccc4)[C@H](N(C)C)[C@H]3O)[C@H](C)O2)[C@H](C)[C@@H](O[C@@H]2O[C@H](C)C[C@H](N(C)C)[C@H]2O)[C@@](C)(OC)C[C@@H](C)C(=O)[C@H](C)[C@@H](O)[C@]1(C)O,32 µg/mL,32 µg/mL,32 µg/mL,32 µg/mL,32 µg/mL,32 µg/mL,32 µg/mL,> 32 µg/mL,32 µg/mL,> 32 µg/mL,> 32 µg/mL,> 32 µg/mL,> 32 µg/mL,> 32 µg/mL,> 32 µg/mL,> 32 µg/mL,> 32 µg/mL
CC[C@H]1OC(=O)[C@H](C)[C@@H](O[C@H]2C[C@@](C)(OC)[C@@H](O[C@@H]3O[C@H](C)[C@@H](O)[C@H](N(C)C)[C@H]3OC(=O)c3ccccc3)[C@H](C)O2)[C@H](C)[C@@H](O[C@@H]2O[C@H](C)C[C@H](N(C)C)[C@H]2O)[C@@](C)(OC)C[C@@H](C)C(=O)[C@H](C)[C@@H](O)[C@]1(C)O,> 32 µg/mL,32 µg/mL,16 µg/mL,16 µg/mL,4 µg/mL,32 µg/mL,> 32 µg/mL,> 32 µg/mL,8 µg/mL,16 µg/mL,16 µg/mL,32 µg/mL,32 µg/mL,> 32 µg/mL,> 32 µg/mL,> 32 µg/mL,16 µg/mL
CC[C@H]1OC(=O)[C@H](C)[C@@H](O[C@H]2C[C@@](C)(OC)[C@@H](O[C@@H]3O[C@H](C)[C@@H](O)[C@H](N(C)C)[C@H]3O)[C@H](C)O2)[C@H](C)[C@@H](O[C@@H]2O[C@H](C)C[C@H](N(C)C)[C@H]2O)[C@@](C)(OC)C[C@@H](C)C(=O)[C@H](C)[C@@H](O)[C@]1(C)O,32 µg/mL,16 µg/mL,4 µg/mL,2 µg/mL,2 µg/mL,16 µg/mL,2 µg/mL,> 32 µg/mL,2 µg/mL,2 µg/mL,4 µg/mL,16 µg/mL,8 µg/mL,16 µg/mL,> 32 µg/mL,16 µg/mL,4 µg/mL
CC[C@H]1OC(=O)[C@H](C)[C@@H](O[C@H]2C[C@@](C)(OC)[C@@H](O[C@@H]3O[C@H](C)[C@@H](OCc4ccccc4)[C@H](N(C)C)[C@H]3O)[C@H](C)O2)[C@H](C)[C@@H](O[C@@H]2O[C@H](C)C[C@H](N(C)C)[C@H]2O)[C@@](C)(OC)C[C@@H](C)C(=O)[C@H](C)[C@H]2OC(=O)O[C@@]21C,32 µg/mL,32 µg/mL,4 µg/mL,1 µg/mL,2 µg/mL,32 µg/mL,2 µg/mL,> 32 µg/mL,2 µg/mL,16 µg/mL,> 32 µg/mL,16 µg/mL,16 µg/mL,> 32 µg/mL,> 32 µg/mL,16 µg/mL,16 µg/mL
CC[C@H]1OC(=O)[C@H](C)[C@@H](O[C@H]2C[C@@](C)(OC)[C@@H](O[C@@H]3O[C@H](C)[C@@H](O)[C@H](N(C)C)[C@H]3OC(=O)c3ccccc3)[C@H](C)O2)[C@H](C)[C@@H](O[C@@H]2O[C@H](C)C[C@H](N(C)C)[C@H]2O)[C@@](C)(OC)C[C@@H](C)C(=O)[C@H](C)[C@H]2OC(=O)O[C@@]21C,32 µg/mL,32 µg/mL,2 µg/mL,2 µg/mL,1 µg/mL,16 µg/mL,1 µg/mL,32 µg/mL,1 µg/mL,≤ 1 µg/mL,8 µg/mL,2 µg/mL,4 µg/mL,2 µg/mL,> 32 µg/mL,2 µg/mL,2 µg/mL
CC[C@H]1OC(=O)[C@H](C)[C@@H](O[C@H]2C[C@@](C)(OC)[C@@H](O[C@@H]3O[C@H](C)[C@@H](O)[C@H](N(C)C)[C@H]3O)[C@H](C)O2)[C@H](C)[C@@H](O[C@@H]2O[C@H](C)C[C@H](N(C)C)[C@H]2O)[C@@](C)(OC)C[C@@H](C)C(=O)[C@H](C)[C@H]2OC(=O)O[C@@]21C,16 µg/mL,16 µg/mL,2 µg/mL,1 µg/mL,1 µg/mL,4 µg/mL,2 µg/mL,16 µg/mL,2 µg/mL,16 µg/mL,32 µg/mL,16 µg/mL,16 µg/mL,32 µg/mL,> 32 µg/mL,32 µg/mL,16 µg/mL
CC[C@H]1OC(=O)[C@H](C)[C@@H](O[C@H]2C[C@@](C)(OC)[C@@H](O[C@@H]3O[C@H](C)[C@@H](O)[C@H](N(C)C)[C@H]3OC(=O)c3ccccc3)[C@H](C)O2)[C@H](C)[C@@H](O[C@@H]2O[C@H](C)C[C@H](N(C)C)[C@H]2O)[C@@](C)(OC)C[C@@H](C)C(=O)/C(C)=C/[C@]1(C)O,> 32 µg/mL,> 32 µg/mL,> 32 µg/mL,> 32 µg/mL,16 µg/mL,> 32 µg/mL,1 µg/mL,> 32 µg/mL,1 µg/mL,32 µg/mL,> 32 µg/mL,32 µg/mL,> 32 µg/mL,32 µg/mL,> 32 µg/mL,> 32 µg/mL,> 32 µg/mL
CC[C@H]1OC(=O)[C@H](C)[C@@H](O[C@H]2C[C@@](C)(OC)[C@@H](O)[C@H](C)O2)[C@H](C)[C@@H](O[C@@H]2O[C@H](C)C[C@H](N(C)C)[C@H]2O)[C@](C)(OC)C[C@@H](C)C(=O)[C@H](C)[C@@H](O)[C@]1(C)O [CLARITHROMYCIN],> 32 µg/mL,> 32 µg/mL,1 µg/mL,1 µg/mL,1 µg/mL,2 µg/mL,1 µg/mL,4 µg/mL,≤ 1 µg/mL,4 µg/mL,32 µg/mL,≤ 1 µg/mL,8 µg/mL,≤ 1 µg/mL,> 32 µg/mL,4 µg/mL,≤ 1 µg/mL
CC[C@H]1OC(=O)[C@H](C)C(=O)[C@H](C)[C@@H](O[C@@H]2O[C@H](C)C[C@H](N(C)C)[C@H]2O)[C@](C)(OC)C[C@@H](C)C(=O)[C@H](C)[C@H]2N(CCCCn3cnc(-c4cccnc4)c3)C(=O)O[C@]12C [TELITHROMYCIN],≤ 2 µg/mL,≤ 2 µg/mL,≤ 2 µg/mL,≤ 2 µg/mL,≤ 2 µg/mL,≤ 2 µg/mL,≤ 2 µg/mL,2 µg/mL,≤ 2 µg/mL,≤ 2 µg/mL,≤ 2 µg/mL,≤ 2 µg/mL,≤ 2 µg/mL,≤ 2 µg/mL,> 64 µg/mL,≤ 2 µg/mL,≤ 2 µg/mL
